An excerpt weighted towards active compounds, which were near 4.4% of everything screened.
Calb FLC = affects C. albicans growth with fluconazole. AID 1979. hit rate 0.57% among 300,000. C. albicans CaCi-2 (fluconazole-resistant clinical isolate) + fluconazole, Alamar Blue growth, 48 h. growth inhibition, % (concentration not given with the values);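 active = growth inhibition above about 58% in most replicates, limit read from the data, passing the limit was not always enough; inconclusive = exactly half the replicates above a set limit; inactive = most replicates below a set limit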;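 note: all wells also contain fluconazole at 8 µg/ml as a sub-toxic cotreatment; 0% = median of DMSO wells and 100% = median of geldanamycin control wells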
HIF act = HIF pathway transcriptional activation. U2OS HRE-luciferase reporter, luminescence; normalized: DMSO 0%, desferrioxamine 100%. activation, % at 7.5 µM (by protocol). hit rate 0.32% among 300,000;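 active = mean activation of at least 10% of the iron chelator positive control signal, with at least half of replicates also reaching 10%; inconclusive = mean and replicate majority disagree about reaching 10%; inactive = mean and most replicates under 10%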
HSF1 inhib = HSF1 inhibition. activity change, negative = inhibition, % at 7.5 µM (by protocol). AID 2098. NIH3T3-HGL HSE-luciferase, MG132-induced, luminescence 8 h; stronger effect = lower value. hit rate 0.77% among 300,000;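 active = more than half of replicate wells show activity change below -50%, luminescence cut by over half; inconclusive = some wells, but at most half, below -50%; inactive = no replicate well below -50%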;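 note: luciferase reports HSF-1 transcriptional activity via heat shock element; 0% = median of DMSO wells and -100% = zero luminescence signal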
T cruzi repl = T. cruzi replication inhibition | hit rate 1.4% among 300,000 | T. cruzi beta-gal in NIH3T3, luminescence, 90 h | inhibition, % (concentration not given with the values);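 active = mean inhibition across valid replicates above about 55%, limit read from the data; inconclusive = mean below that limit but half or more replicates reach it; inactive = mean below it, under half of replicates reach it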;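 note: signal also drops with host cell toxicity which is not excluded here; 0% = plate median of DMSO wells and 100% = zero luminescence signal; higher percent means less beta-gal luminescence so fewer parasites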
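Assay system: NIH/3T3 host cells with β-galactosidase reporter T. cruzi; input: 5,000 host fibroblasts per well; compound: single 50 nL compound addition per well in DMSO; timing: ≥90 h infection period, 3 h prior cell attachment; measured by: GalScreen β-gal luminescence, detergent lysis, 60 min; evaluation: percent inhibition of parasite-derived β-gal signal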
HSF1 activator = increases HSF-1 driven luciferase reporter signal. activation, % at 9 µM. NIH3T3-HGL HSF-1 luciferase reporter, MG132, 8 h; 100% = twice DMSO control signal. hit rate 1.7% among 300,000;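 active = mean replicate activation of at least 50% with a set share of replicates each reaching 50%; inconclusive = only one of those two conditions met; inactive = mean below 50% and too few replicates reaching it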;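 note: 0% = median of the neutral control wells and 100% = twice that signal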
Starred values were filed as active, the others as inactive; ? = inconclusive; / = no result shown.

SMILES | Calb FLC | HIF act | HSF1 inhib | T cruzi repl | HSF1 activator
O=S(=O)(c1cccc(-c2nnc(SCc3nc4ccccc4s3)o2)c1)N1CCOCC1 | 5 | 3 | 54 | -5 | 54*
COc1ccc(CCNc2cc(C)nc3c(-c4ccccc4)c(C)nn23)cc1OC | -7 | -1 | 2 | 24 | 13
CCOC(=O)c1cc(-c2ccccc2)sc1NC(=O)CN1C(=O)NC(CC)(c2ccc(F)cc2)C1=O (stereo unspecified) | -6 | -2 | 4 | 60* | 16
Cc1ccc(Oc2ccc(OCC(=O)NC3CCS(=O)(=O)C3)cc2)cc1 (stereo unspecified) | -28 | -23 | 37 | -13 | 53*
Cc1ccc(C)c(NC(=O)C2CC(O)CN2C(=O)Oc2ccccc2)c1 (stereo unspecified) | -2 | 0 | 45 | -2 | 67*
CCCCCC(=O)Nc1cccc(C2=NOC3(C2)C[C@H](C(N)=O)N(C(=O)c2ccccc2C(=O)c2ccccc2)C3)c1 (stereo partly specified) | 9 | -1 | 4 | 45 | 24
Cc1ccc(CN2C(=O)c3ccccc3NC2c2cc(Br)ccc2O)cc1 (stereo unspecified) | 0 | 1 | -10 | 11 | -5
COc1ccc2c(c1)C1OCCC1C(c1ccco1)N2 (stereo unspecified) | 0 | 1 | 31 | -14 | 56*
Cc1csc(NC(=O)CCc2nc3ccccc3s2)n1 | 0 | 1 | 19 | 25 | 52*
COc1cc(C(C)=O)ccc1OCC(=O)N(CCC1=CCCCC1)c1c(N)n(Cc2ccccc2)c(=O)[nH]c1=O | -10 | 0 | 14 | 26 | 17
Cc1[nH]n2c(=O)cc(C(C)(C)C)nc2c1-c1ccccc1 | -2 | 0 | -42 | 59* | -52
CCN1CCN(CCOc2ccc(Cl)cc2)CC1 | -3 | 0 | 4 | 67* | -10
COc1ccc([N+](=O)[O-])cc1NC(=O)C1CCCN1S(=O)(=O)c1cccs1 (stereo unspecified) | 5 | 0 | -3 | -10 | 1
C=CCN(CC=C)C(=O)Nc1cc(OC)ccc1OC | -9 | 0 | -17 | -1 | -33
COc1ccc(-n2nc(C(=O)NCC(=O)NC(C)C)c3ccccc3c2=O)c(OC)c1 | 6 | -4 | -8 | -12 | -4
CNc1nc(-c2c(C)n(C)c3ccc(OC)cc23)cs1 | 6 | 3 | -35 | 34 | -49
CCOC(=O)C1=C(C)N=c2s/c(=C/c3cccc([N+](=O)[O-])c3O)c(=O)n2C1c1cc(OC)c(OC)c(OC)c1 (stereo unspecified) | -5 | -1 | 6 | -5 | 58*
C=CCn1c(-c2cc(-c3ccccc3)sc2N)n[nH]c1=S | 25 | 1 | 146 | 6 | 174*
COc1ccccc1-c1cc(C(F)(F)F)nc(NCc2cccs2)n1 | -3 | -1 | -15 | 4 | -38
COc1ccc(Cc2nnc(SCC(=O)Nc3ccc(N4CCOCC4)cc3)o2)cc1 | 3 | 0 | 13 | 5 | 61*
Cc1nn(C)cc1C(=O)/C=C/c1ccc([N+](=O)[O-])cc1 | 21 | 0 | 22 | -10 | 61*
Cc1cccn2c(=O)c3cc(S(=O)(=O)c4ccccc4)c(=N)n(Cc4ccco4)c3nc12 | -20 | -34 | 7 | -1 | 49
CCC(C)Sc1nnc(NC(=O)C2CCN(C(=O)c3ccco3)CC2)s1 (stereo unspecified) | 22 | 0 | 0 | -17 | -3
O=C(CS(=O)(=O)Nc1ccc(F)cc1Cl)Nc1ccc(F)cc1Cl | 79* | 1 | -2 | -15 | -6
Cc1cccc(NC2CCCCC2NS(=O)(=O)c2ccccc2)c1 (stereo unspecified) | 29 | -24 | 0 | 20 | 0
SMILES | Calb FLC | HIF act | HSF1 inhib | T cruzi repl | HSF1 activator
C=CCn1c(SCC(=O)NCCO)nc2sc(C)c(C)c2c1=O | 8 | 0 | 2 | -4 | 6
CCOc1ccc2nc(NC(=O)c3ccc(OCC4CCCO4)cc3)sc2c1 (stereo unspecified) | -3 | 1 | 15 | 45 | -2
CCOC(=O)c1c(NC(=O)Cn2cnc([N+](=O)[O-])n2)sc2c1CCC(C)C2 (stereo unspecified) | 4 | -1 | -4 | 57* | -21
CCOC(=O)c1c(-c2ccccc2)c2cc(OC)ccc2n1CCCN(C)C | -3 | 2 | -6 | 59* | -9
Nc1nonc1-n1nnc(C(=O)N/N=C/c2ccc(Br)cc2)c1CSC1=NCCS1 | 2 | -1 | 7 | 1 | 11
O=C(/C=C/c1ccc([N+](=O)[O-])cc1)Oc1ccc(/C=N/NC(=O)c2ccncc2)cc1 | 3 | -3 | -22 | 55* | -42
CCCCCCOC(=O)C1=C(C)NC(=O)NC1c1ccc2c(c1)OCO2 (stereo unspecified) | 5 | -1 | 9 | -6 | 14
COc1ccccc1NS(=O)(=O)c1ccc(NC(=O)Cc2cccs2)cc1 | 1 | 0 | 14 | -29 | 58*
Cc1ccc(S(=O)(=O)NCCC(=O)N2CCN(S(=O)(=O)c3cccc(F)c3)CC2)cc1C | 5 | 0 | 2 | 2 | -1
CC(C)c1ccc(/C=N/n2nnnc2Nc2ccccc2)cc1 | -4 | 0 | 16 | 0 | 55*
CC(C)(C)c1ccc(OCc2ccc(C(=O)N/N=C/c3ccc(O)c(O)c3)cc2)cc1 | 63* | 3 | -5 | 47 | -3
O=C(NCC1CCCO1)c1cnn2c1NC(c1ccccc1)CC2C(F)(F)F (stereo unspecified) | -6 | 0 | 1 | -16 | 16
N#Cc1ccc(CSc2nnc(-c3ccncc3)n2CCc2ccccc2)cc1 | -7 | 0 | 5 | 65* | 25
CNCCCOc1cccc(Oc2ccccc2)c1 | -24 | 1 | -6 | 60* | 16
Cn1c(=O)n(C)c2cc(NS(=O)(=O)c3cccs3)ccc21 | -6 | 0 | -4 | 9 | -11
NC(=S)N/N=C/c1ccc(C23CC4CC(CC(C4)C2)C3)cc1 | -2 | -22 | 1 | 77* | -7
CCn1c(O)c(N=NC(=O)CNC(=O)c2ccco2)c2ccccc21 | 1 | 0 | / | -2 | /
CC(=O)Nc1ccc(CN2CCCC(CCC(=O)NCc3ccccc3F)C2)cc1 (stereo unspecified) | 23 | -1 | -1 | 23 | 2
Cc1ccc(C2/C(=C(\O)c3ccc4c(c3)OCCO4)C(=O)C(=O)N2CC2CCCO2)cc1 (stereo unspecified) | -5 | / | / | / | /
COc1ccccc1N=CC=C1OC(C)(C)C(C)(C)O1 | 10 | 0 | 8 | 59* | 15
O=C(c1ccc([N+](=O)[O-])o1)N1CCN(c2nc3c(F)cc(F)cc3s2)CC1 | 3 | 0 | 36 | 56* | 71*
O=C(CN1C(=O)/C(=C\c2cccc(Cl)c2)Oc2ccccc21)N1CCN(c2ccccn2)CC1 | 7 | 0 | -2 | 8 | -3
CCCC(C)C(=O)Nc1ncc(S(=O)(=O)c2ccc([N+](=O)[O-])cc2)s1 (stereo unspecified) | 5 | 0 | 0 | 63* | 14
Cc1nc(-c2ccc(NC(=O)C3CCCCC3)cc2)cs1 | 5 | 3 | 21 | 10 | 57*
Cc1ccc(/C(O)=C2/C(=O)C(=O)N(Cc3cccnc3)C2c2ccccn2)cc1 (stereo unspecified) | / | 0 | -38 | 1 | -55
Cc1cc(OC(=O)c2cc(Cl)ccc2Cl)c([N+](=O)[O-])c(=O)[nH]1 | 5 | 0 | -4 | -9 | 4
N/C(Cn1cncn1)=N\NC(=O)c1ccc(Cl)cc1Cl | 0 | 0 | -7 | -4 | -3
